Among the data in ChEMBL document CHEMBL1759944, “Structure-activity relationship of 2,4,5-trioxoimidazolidines as inhibitors of thymidine phosphorylase” (Eur J Med Chem, 2011) are IC50 values, retold here.

The structures appear in SMILES notation. pIC50: −log10 of the molar value. Structures can show the parent of a compound that is named as a salt.

The target in this test is Thymidine phosphorylase (Escherichia coli K-12, UniProt P07650). Description: Inhibition of Escherichia coli Thymidine phosphorylase by spectrophotometry. The following applies: for pIC50: read-out: IC50. Put shortly: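 E. coli TP (0.22 units) added to start a 1 ml reaction containing […] and inhibitor in 0.1 M potassium phosphate, pH 7.4. Loss of thymidine absorbance followed at 265 nm, 25 °C, in a thermostatted cuvette. IC50 obtained from inhibition curves by enzyme kinetics analysis.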
Sequence of Thymidine phosphorylase (P07650 whole entry): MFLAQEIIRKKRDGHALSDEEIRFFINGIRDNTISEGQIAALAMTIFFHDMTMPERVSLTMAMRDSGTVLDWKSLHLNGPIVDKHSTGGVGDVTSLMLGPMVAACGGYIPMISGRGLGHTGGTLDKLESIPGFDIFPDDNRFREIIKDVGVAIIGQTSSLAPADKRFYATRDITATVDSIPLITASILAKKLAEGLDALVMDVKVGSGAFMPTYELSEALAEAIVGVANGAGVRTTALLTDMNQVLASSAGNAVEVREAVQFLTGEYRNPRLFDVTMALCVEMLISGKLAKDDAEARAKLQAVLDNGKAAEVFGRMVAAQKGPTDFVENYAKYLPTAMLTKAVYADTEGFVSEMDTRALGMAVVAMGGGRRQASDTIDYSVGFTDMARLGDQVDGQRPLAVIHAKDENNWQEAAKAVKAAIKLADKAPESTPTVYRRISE

In general, pIC50 refers to −log10 of the IC50, conventionally taken in molar units. In the case of `Cc1ccccc1CN1C(=O)NC(=O)C1=O`, the pIC50 is 3.89.

With `NC(=O)CCN1C(=O)C(=O)N(CCc2ccccc2)C1=O`, the negative logarithm of the IC50 (pIC50) is 4.40.

For the compound `NC(=O)CCN1C(=O)C(=O)N(Cc2ccccc2)C1=O`, the negative logarithm of the IC50 (pIC50) is 3.97.

Regarding `O=C(O)CN1C(=O)C(=O)N(Cc2ccccc2)C1=O`, the pIC50 was 3.58.

With `O=C1NC(=O)N(Cc2ccccc2)C1=O`, the negative logarithm of the IC50 (pIC50) was 3.94.

As to `O=C(O)CN1C(=O)C(=O)N(CCc2ccccc2)C1=O`, the pIC50 is 4.07.

Take `O=C1NC(=O)N(CCc2ccccc2)C1=O`: the pIC50 is 3.99.

For the compound `CCOC(=O)CN1C(=O)C(=O)N(Cc2cccc(Cl)c2)C1=O`, the negative logarithm of the IC50 (pIC50) is 3.53.

For the compound `CCOC(=O)CN1C(=O)C(=O)N(Cc2ccccc2)C1=O`, the pIC50 is 3.47.

As to `CCOC(=O)CN1C(=O)C(=O)N(Cc2ccccc2C)C1=O`, the negative logarithm of the IC50 (pIC50) was 3.52.

For the compound `N=C1CCCN1Cc1[nH]c(=O)[nH]c(=O)c1Cl` [TIPIRACIL HYDROCHLORIDE], the negative-log IC50 (pIC50) was 7.44.

Regarding `Cc1ccccc1CN1C(=O)C(=O)N(CCC(N)=O)C1=O`, the negative logarithm of the IC50 (pIC50) was 4.06.

Consider `CCOC(=O)CN1C(=O)C(=O)N(CCc2ccccc2)C1=O`, for which the pIC50 was 3.45.

As for `NC(=O)CCN1C(=O)C(=O)N(Cc2cccc(Cl)c2)C1=O`, the pIC50 is 4.18.

For the compound `Cc1ccccc1CN1C(=O)C(=O)N(CC(=O)O)C1=O`, the pIC50 was 3.63.

On to `O=C(O)CN1C(=O)C(=O)N(Cc2cccc(Cl)c2)C1=O`, for which the IC50 entry is given as “Active”.

With `O=C1NC(=O)N(Cc2cccc(Cl)c2)C1=O`, the negative logarithm of the IC50 (pIC50) was 3.93.
